Fewer inactive variants are shown than the library holds.
B1: tRNA (parent)
chain: GUUCCGUUGGCGUAAUGGUAACGCGUCUCCCUCCUAAGGAGAAGACUGCGGGUUCGAGUCCCGUACGGAACG

Variants of: B1
Assay: yeast fitness relative to wild type (ratio to wild type); higher = fitter; tRNA-Arg(CCU), competitive growth, 37 C, YPD
Outline: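 Amplicons of the tRNA-Arg(CCU) gene were sequenced, 100-nucleotide paired-end, from the start population and from each end population of a pooled yeast competition. The competition, in six parallel replicates, lasted 24 hours in YPD at 37°C. Fitness relative to wild type was calculated from changes in genotype frequencies. Genotypes had to have ≥ 100 starting reads, and estimates < 0.5 were set to 0.5.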

Variant | yeast fitness
C11G C27U C33U A65C G67A | ≤ 0.5
C11G G12A G41C C66A G67C | 0.596
C11A G51A C66G | ≤ 0.5
C11A A36C A42G U47C G67A | ≤ 0.5
C11U A15U G56C | ≤ 0.5
C11A G23A G63C | 0.551
C11G C46U C49A C55U A69U | 0.536
C11G A15U U16C C24G A40G C62U A70C | ≤ 0.5
C11A C22G C29G C62U | 0.57
C11A U13A C31G C55U | ≤ 0.5
C11G C24U C55G | ≤ 0.5
C11G A15U C22U A42G | ≤ 0.5
C11A G17C A36G G41C U53C C61A G68A | ≤ 0.5
C11G U26A | 0.583
C11A U16C G18C A20G A45C A57C G68C | ≤ 0.5
C11G A20G A43U U47A A65U G67C | ≤ 0.5
C11G A15U A65C | 0.544
C11G C30A G44C G52C U64G | ≤ 0.5
C11G C30U C31G C33G A37U U64A | ≤ 0.5
C11G A21U G68C | ≤ 0.5
C11G C24U U28C C55G | ≤ 0.5
C11G A37U | ≤ 0.5
C11G C60G G67C | 0.667
C11U A21U G41C | 0.603

Variant | yeast fitness
C11U A14G G23A | 0.504
C11A A42C C62A | ≤ 0.5
C11A C22U U35C | ≤ 0.5
C11G C29U C34U G51C C66U | ≤ 0.5
C11G C46A | 0.576
C11G C46G | 0.75
C11G U16C C27G C61U | 0.545
C11G A21U U26C U47C G68C | ≤ 0.5
C11A A20U C22U | 0.552
C11U A14U U19G | ≤ 0.5
C11A G52C G67A | ≤ 0.5
C11G C29G G38A G44A C46U C62A | ≤ 0.5
C11G C34U A42C C66A | ≤ 0.5
C11U A21C A42G C49U A69C A70G | ≤ 0.5
C11A A40C | 0.708
C11U A15U A21C C24G C29U A42C U59G G67U | ≤ 0.5
C11G G48A | 0.582
C11A C29U A43C A65U | ≤ 0.5
C11A U19G A36G U54C U64C G67A | ≤ 0.5
C11G A15C | 0.528
C11G C31U G41C | ≤ 0.5
C11U A14G A65U G68A | 0.617
C11G A21U A42U | ≤ 0.5
C11A U59A G67C A69C | ≤ 0.5

Variant | yeast fitness
C11U A15C | 0.595
C11G G23C G39A | 0.525
C11G U32G U54A U59A G67A | ≤ 0.5
C11G A15C C24G C46A | 0.546
C11A A36G C49G A70G | 0.584
C11G U16A C29U | ≤ 0.5
C11G C34U C55G | 0.689
C11G C55G | 0.594
C11G A15C G48C C55G G67C A70U | ≤ 0.5
C11G G12C A20C C24G A37G G68A A69C | ≤ 0.5
C11U A15G C24G C27G C31U G41C C49U | ≤ 0.5
C11A C29U C46U G67C A69U | ≤ 0.5
C11G G12C A20G A43G A45C A69U | ≤ 0.5
C11G G18C A21G A40U A70U | 0.509
C11G C24A G48C U54G C55U C66U | ≤ 0.5
C11A A21C C55U C62U G67C | 0.529
C11A C30U C49A A69U | ≤ 0.5
C11U A20U C24U C30U C33A U54A C61G | ≤ 0.5
C11A G38U C66A | ≤ 0.5
C11A C34A U47A C61G | ≤ 0.5
C11A U47A A70C | ≤ 0.5
C11G U32C | 0.597
C11U A21C C27G G39C A57C G68U | ≤ 0.5
C11G A14G C24G G67C | ≤ 0.5

Variant | yeast fitness
C11G G56A | 0.721
C11G A15G C24G C46G G67A | ≤ 0.5
C11U A14G C27U C31U A36C G44C A45G G56C | ≤ 0.5
C11G U35C A43C G52C U54A | 0.644
C11U A21C A42G | 0.523
C11A G17C A36G G41C A45G C49U | ≤ 0.5
C11G C30U A37C A70U | ≤ 0.5
C11A C29U C34G A36G | 0.607
C11G C24G C27U C55U | 0.55
C11G U13G A21G G63A | ≤ 0.5
C11A G48A U54A | 0.584
C11G C24U G68C | 0.523
C11A C27G C61G G68A | ≤ 0.5
C11A C46G A65G | ≤ 0.5
C11A G23C A42C A43C | ≤ 0.5
C11A U53A G67A | ≤ 0.5
C11A C27A C55U | ≤ 0.5
C11G G25A A45C | ≤ 0.5
C11A A57G | 0.655
C11G G23C A36U G44C G68A | 0.717
C11A A43G A69U | 0.582
C11G U19C A40G C66G A69U | ≤ 0.5
C11G U26A U35A G67C | ≤ 0.5
C11U A15U G38A G56A | ≤ 0.5

Variant | yeast fitness
C11A U19A C29A U32A U54C C55G C60G A70U | ≤ 0.5
C11A U13A C31G A65C | ≤ 0.5
C11G C22U U53C G68C | 0.521
C11G A15G U26G C66U | ≤ 0.5
C11G C24U G67A | ≤ 0.5
C11G A36C U47C C49U A69C | ≤ 0.5
C11A G39C C62U | ≤ 0.5
C11G C27U U28A | 0.537
C11A C27U G44C | 0.572
C11U A15G A65C | 0.713
C11U A20G A36C C49G C61G C62G | ≤ 0.5
C11A A69U | 0.734
C11G A15C C34U A65C | ≤ 0.5
C11G C31U G67C | 0.632
C11G C22G A45C | ≤ 0.5
C11G C24U A45C C55U | ≤ 0.5
C11G G17A A20U C33G A43C C61G A65G | ≤ 0.5
C11A U26C C29G C31U G48A | ≤ 0.5
C11G C22G C66A A69U | 0.533
C11A C33A A40G A43G | ≤ 0.5
C11A C27U C33U U35C A57U | ≤ 0.5
C11A U16C G18C U35C A45C A57C G68C | 0.515
C11G G12A C27U A43G | ≤ 0.5
C11G C29G C33U C46A C49G | 0.564

Variant | yeast fitness
C11G A42U C66G G67U | ≤ 0.5
C11G A14U A43U G48A | ≤ 0.5
C11A C31A G38U G44C A65G | ≤ 0.5
C11G U32A C33G C34A A57C | ≤ 0.5
C11A C27U C31U C34G A40G G63C | ≤ 0.5
C11G U47A G48A | 0.58
C11U A15U C46U | 0.741
C11A C29U A57C | 0.732
C11A C30U A45C | ≤ 0.5
C11G U19A C31U A43G G52C | ≤ 0.5
C11G U13C G58C A69U | ≤ 0.5
C11G G12A C22U G44A | ≤ 0.5
C11U A21U C55A | 0.632
C11G C24A U28G A36G G63A | ≤ 0.5
C11A A43G G50C G56C A65G | ≤ 0.5
C11U A14G A57G U59C A69U | ≤ 0.5
C11G C49G C66A G67U | ≤ 0.5
C11G C31U C33U | 0.509
C11A G44C G56A C66U | 0.552
C11G G25A G56A C60A C62U G68C | ≤ 0.5
C11A C27G C61G | 0.52
C11A A36G A43C G48A | 0.558
C11G G17A A37U A70G | ≤ 0.5
C11G A20C G23A G52C C61U | 0.662

Variant | yeast fitness
C11G C24G C49U | ≤ 0.5
C11A G18A G58A U64C | ≤ 0.5
C11G G41C | 0.662
C11A U19G A36G C49A G68C | ≤ 0.5
C11A C31G | 0.592
C11A G17A | 0.579
C11A U32C C49U | 0.606
C11G A15C C46G U59A | ≤ 0.5
C11G A15C G38C C49G | ≤ 0.5
C11G A37C A45U G68C | ≤ 0.5
C11G U28C U54C G58A | 0.53
C11U A20C C29G | 0.568
C11G U59C | 0.589
C11A C24G C49U | 0.588
C11G U16G G38C U54A C66A | 0.648
C11G G48A C49G | 0.587
C11G C29U C34U G68C | ≤ 0.5
C11G G12A C24A C30G G44C C61G | ≤ 0.5
C11A A20G C22G C49G G68C A69C | ≤ 0.5
C11G G38C C55U C61G | ≤ 0.5
C11U A15C U16C A21G | ≤ 0.5
C11G A14G G17A A37G G48C C62U C66G A70G | ≤ 0.5
C11G C29A A40U G52A | ≤ 0.5

Source: the RNAGym collection of RNA variant scans (doi:10.1126/science.aae0568)
